≈ marks a conversion by molar mass, not a printed value. Calls of active or inactive are those of the source. No cut-off for these calls is given here.
Key:
Enterobacter cloacae = experiment: Antimicrobial activity against Enterobacter cloacae N1 by microtiter method; assay type: functional
Outline: (§1)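 Broth microdilution MIC in Oxoid nutrient broth No. 2. Inoculum was a 1/500 dilution of an overnight broth culture, and plates were incubated overnight at 37°.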

Pseudomonas aeruginosa = experiment: Antimicrobial activity against Pseudomonas aeruginosa 1771P by microtiter method; assay type: functional; outline: as §1
Staphylococcus aureus [1] = experiment: Antimicrobial activity against Staphylococcus aureus Smith by microtiter method; assay type: functional; outline: as §1
[2] = target: Beta-lactamase (Staphylococcus aureus) (UniProt P00807); experiment: Inhibition of Staphylococcus aureus Russell beta-lactamase assessed as inhibition of nitrocefin hydrolysis up to 567 ug/ml pre-incubated for 5 mins by microtiter plate assay
Outline: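 Inhibitor was pre-incubated with the enzyme for 5 min at 37°, then hydrolysis of 200 µM nitrocefin was read on a microtiter plate reader. Inhibitor was tested at concentrations up to 567 µg/ml.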

Klebsiella pneumoniae = experiment: Antimicrobial activity against Klebsiella pneumoniae A by microtiter method; assay type: functional; outline: as §1
Streptococcus pyogenes = experiment: Antimicrobial activity against Streptococcus pyogenes CN 10 after overnight incubation by Todd Hewitt broth dilution method; assay type: functional
Outline: (§2)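 Broth microdilution MIC in Todd Hewitt broth. Inoculum was a 1/500 dilution of an overnight broth culture, and plates were incubated overnight at 37°.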

Escherichia coli = experiment: Antimicrobial activity against Escherichia coli NCTC-10418 by microtiter method; assay type: functional; outline: as §1
Enterococcus faecalis = experiment: Antimicrobial activity against Streptococcus faecalis 1 by microtiter method; assay type: functional; outline: as §1
Serratia marcescens = experiment: Antimicrobial activity against Serratia marcescens US32 by microtiter method; assay type: functional; outline: as §1
Beta-lactamase [3] = target: Beta-lactamase (Enterobacter cloacae, UniProt P05364); experiment: Inhibition of Enterobacter cloacae P99 beta-lactamase assessed as inhibition of nitrocefin hydrolysis pre-incubated for 5 mins by microtiter plate assay
Staphylococcus aureus [4] = experiment: Antimicrobial activity against Staphylococcus aureus Russell by microtiter method; assay type: functional; outline: as §1
Bacillus subtilis = experiment: Antimicrobial activity against Bacillus subtilis ATCC 6633 by microtiter method; assay type: functional; outline: as §1
[5] = Inhibition of Escherichia coli K-12 beta-lactamase PSE-4 assessed as inhibition of nitrocefin hydrolysis preincubated for 5 mins by microtiter plate assay
Beta-lactamase TEM = Beta-lactamase TEM (Escherichia coli, UniProt P62593); experiment: Inhibition of Escherichia coli JT4 beta-lactamase TEM1 assessed as inhibition of nitrocefin hydrolysis preincubated for 5 mins by microtiter plate assay
Outline: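 Inhibitor was pre-incubated with enzyme for 5 min at 37° before each determination. Enzyme classification follows Bush.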

[6] = test system: Staphylococcus epidermidis; experiment: Antimicrobial activity against Staphylococcus epidermidis NCTC 11047 by microtiter method; assay type: functional; outline: as §1
Staphylococcus aureus [7] = experiment: Antimicrobial activity against Staphylococcus aureus Oxford by microtiter method; assay type: functional; outline: as §1
Streptococcus pneumoniae = experiment: Antimicrobial activity against Streptococcus pneumoniae PU7 after overnight incubation by Todd Hewitt broth dilution method; assay type: functional; outline: as §2
Proteus mirabilis = experiment: Antimicrobial activity against Proteus mirabilis C977 by microtiter method; assay type: functional; outline: as §1
Beta-lactamase [8] = target: T1, Beta-lactamase (Proteus mirabilis, UniProt P30897); experiment: Inhibition of Proteus mirabilis C889 beta-lactamase assessed as inhibition of nitrocefin hydrolysis preincubated for 5 mins by microtiter plate assay
T1 sequence (P30897 whole entry): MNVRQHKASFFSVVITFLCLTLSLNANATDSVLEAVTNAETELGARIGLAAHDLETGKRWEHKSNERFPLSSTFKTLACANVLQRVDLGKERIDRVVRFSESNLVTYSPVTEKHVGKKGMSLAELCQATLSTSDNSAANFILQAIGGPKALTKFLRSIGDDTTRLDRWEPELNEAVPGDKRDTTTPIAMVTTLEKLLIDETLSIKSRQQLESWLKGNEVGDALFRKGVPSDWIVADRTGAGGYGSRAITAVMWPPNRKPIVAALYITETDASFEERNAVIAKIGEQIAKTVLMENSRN

[9] = Inhibition of Escherichia coli K-12 beta-lactamase OXA1 assessed as inhibition of nitrocefin hydrolysis pre-incubated for 5 mins by microtiter plate assay
[10] = test system: Staphylococcus saprophyticus; experiment: Antimicrobial activity against Staphylococcus saprophyticus Fl2 by microtiter method; assay type: functional; outline: as §1
Beta-lactamase [11] = target: Beta-lactamase (Pseudomonas aeruginosa (strain ATCC 15692 / PAO1 / 1C / PRS 101 / LMG12228), UniProt P24735); experiment: Inhibition of Pseudomonas aeruginosa A beta-lactamase assessed as inhibition of nitrocefin hydrolysis preincubated for 5 mins by microtiter plate assay
Beta-lactamase (Pseudomonas aeruginosa (strain ATCC 15692 / PAO1 / 1C / PRS 101 / LMG12228), UniProt P24735), sequence (P24735 whole entry): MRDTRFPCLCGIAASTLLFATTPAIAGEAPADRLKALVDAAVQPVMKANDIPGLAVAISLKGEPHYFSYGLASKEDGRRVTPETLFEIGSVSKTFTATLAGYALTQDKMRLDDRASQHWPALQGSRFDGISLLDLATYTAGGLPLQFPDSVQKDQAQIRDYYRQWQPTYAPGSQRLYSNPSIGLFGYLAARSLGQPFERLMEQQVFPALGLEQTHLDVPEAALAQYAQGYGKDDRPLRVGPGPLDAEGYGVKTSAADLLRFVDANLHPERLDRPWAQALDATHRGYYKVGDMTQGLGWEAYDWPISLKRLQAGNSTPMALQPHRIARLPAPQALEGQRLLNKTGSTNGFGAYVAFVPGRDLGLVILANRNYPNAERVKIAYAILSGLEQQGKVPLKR

Beta-lactamase (Enterobacter cloacae, UniProt P05364), sequence (P05364 whole entry): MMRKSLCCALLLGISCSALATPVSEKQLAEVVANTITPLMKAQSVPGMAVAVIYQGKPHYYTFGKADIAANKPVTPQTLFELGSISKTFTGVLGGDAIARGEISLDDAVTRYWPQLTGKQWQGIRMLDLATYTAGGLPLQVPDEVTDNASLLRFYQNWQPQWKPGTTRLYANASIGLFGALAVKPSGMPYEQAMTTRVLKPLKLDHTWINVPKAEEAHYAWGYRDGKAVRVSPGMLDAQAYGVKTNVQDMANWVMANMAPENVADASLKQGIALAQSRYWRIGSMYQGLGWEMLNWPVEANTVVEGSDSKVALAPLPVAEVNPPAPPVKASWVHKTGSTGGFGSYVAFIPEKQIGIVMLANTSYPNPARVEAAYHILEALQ
Beta-lactamase (Staphylococcus aureus), sequence (P00807 whole entry): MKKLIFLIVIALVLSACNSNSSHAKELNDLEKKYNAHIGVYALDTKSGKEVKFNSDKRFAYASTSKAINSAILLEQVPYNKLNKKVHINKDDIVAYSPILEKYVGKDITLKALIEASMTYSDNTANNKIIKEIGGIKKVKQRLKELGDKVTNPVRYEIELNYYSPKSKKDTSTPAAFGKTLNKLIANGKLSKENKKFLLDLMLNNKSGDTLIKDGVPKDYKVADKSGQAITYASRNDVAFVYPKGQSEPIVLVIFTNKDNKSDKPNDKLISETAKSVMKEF
Beta-lactamase TEM, sequence (P62593 whole entry): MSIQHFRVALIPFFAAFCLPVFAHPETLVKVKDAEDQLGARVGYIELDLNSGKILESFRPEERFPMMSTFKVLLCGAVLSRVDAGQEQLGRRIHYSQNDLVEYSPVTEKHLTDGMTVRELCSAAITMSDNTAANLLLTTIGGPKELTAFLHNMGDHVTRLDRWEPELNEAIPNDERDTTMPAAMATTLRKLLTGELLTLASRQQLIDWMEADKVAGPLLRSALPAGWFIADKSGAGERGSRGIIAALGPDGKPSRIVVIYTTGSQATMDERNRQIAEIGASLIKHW

With `CC/C=C\C/C=C\C/C=C\CCCCCCCc1cccc(O)c1C(=O)O` the MIC (Enterobacter cloacae) was > 256 µg/mL, the MIC (Pseudomonas aeruginosa) was > 256 µg/mL and the MIC (Staphylococcus aureus [1]) was 2 µg/mL (≈ 5.4 µM). For the same compound, the Activity [2] was “inactive”, the MIC (Klebsiella pneumoniae) was > 256 µg/mL and the MIC (Streptococcus pyogenes) was 2 µg/mL (≈ 5.4 µM). The MIC (Escherichia coli) was > 256 µg/mL, the MIC (Enterococcus faecalis) was 0.25 µg/mL (≈ 0.675 µM) and the MIC (Serratia marcescens) was > 256 µg/mL. For the same compound, the IC50 (Beta-lactamase [3]) was 44.5 µM, the MIC (Staphylococcus aureus [4]) was 32 µg/mL (≈ 86.4 µM) and the MIC (Bacillus subtilis) was 4 µg/mL (≈ 10.8 µM). For the same compound, the IC50 [5] was 10.1 µg/mL (≈ 27.3 µM), the IC50 (Beta-lactamase TEM) was 13.5 µM and the MIC [6] was 2 µg/mL (≈ 5.4 µM). For the same compound, the MIC (Staphylococcus aureus [7]) was 8 µg/mL (≈ 21.6 µM), the MIC (Streptococcus pneumoniae) was 2 µg/mL (≈ 5.4 µM) and the MIC (Proteus mirabilis) was > 256 µg/mL. It also gave an IC50 (Beta-lactamase [8]) of 300 µM, an IC50 [9] of 79.7 µg/mL (≈ 215 µM) and an MIC [10] of 2 µg/mL (≈ 5.4 µM). It also gave an IC50 (Beta-lactamase [11]) of 109 µM.
Compound `O=C(O)[C@H]1/C(=C/CO)O[C@@H]2CC(=O)N21` [CLAVULANIC ACID] has an IC50 [9] of 0.35 µg/mL (≈ 1.76 µM).

— ChEMBL document CHEMBL1149069, “SB-202742, a novel beta-lactamase inhibitor isolated from Spondias mombin” (J Nat Prod, 1994)
